Assay results: ChEMBL document CHEMBL4346654 (Eur J Med Chem, 2019)
Converted amounts (≈) assume the structure as drawn.

Key:
Format in all cases: functional
Staphylococcus aureus [1] = assay: Bactericidal activity against MLS/methicillin-resistant Staphylococcus aureus PU 32 expressing inducible ermA gene pretreated followed by subculture in absence of compound measured after 24 hrs
Method in brief: (§1)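 MBC assay. Following MIC determination by CLSI standard two-fold broth dilution, samples at 1–8 fold MIC were transferred to fresh culture medium. They were subcultured for 24 h without antibiotic. Isolates were identified by 16S rDNA sequencing. S. aureus ATCC 29213 was used as a control strain.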

Streptococcus pneumoniae [2] = assay: Antibacterial activity against penicillin-susceptible Streptococcus pneumoniae PU 09 expressing mef gene assessed as reduction in microbial growth by CLSI based two-fold broth dilution method
Haemophilus influenzae [3] = assay: Bactericidal activity against azithromycin-susceptible Haemophilus influenzae ATCC 49247 pretreated followed by subculture in absence of compound measured after 24 hrs
Method in brief: (§2)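 Isolates were identified by 16S rDNA sequencing. MIC was determined by CLSI-recommended two-fold broth dilution. For MBC, samples from 1–8 fold MIC were transferred to culture medium and subcultured for 24 h without antibiotic.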

Staphylococcus aureus [4] = assay: Bactericidal activity against MLS-resistant Staphylococcus aureus PU 20 expressing constitutive ermC gene pretreated followed by subculture in absence of compound measured after 24 hrs; method in brief: as §1
Staphylococcus aureus [5] = assay: Selectivity ratio of MBC to MIC for MLS/methicillin-resistant Staphylococcus aureus PU 32 expressing inducible ermA gene
Method in brief: (§3)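 MBC/MIC ratio. MIC was measured by CLSI standard two-fold broth dilution. MBC was measured by transferring samples at 1–8 fold MIC to culture medium and subculturing for 24 h without antibiotic. Isolates were identified by 16S rDNA sequencing.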

Streptococcus pneumoniae [6] = assay: Bactericidal activity against penicillin-susceptible Streptococcus pneumoniae PU 09 expressing mef gene pretreated followed by subculture in absence of compound measured after 24 hrs; method in brief: as §2
Streptococcus pneumoniae [7] = assay: Bactericidal activity against erythromycin-susceptible Streptococcus pneumoniae ATCC49619 pretreated followed by subculture in absence of compound measured after 24 hrs; method in brief: as §2
Streptococcus pneumoniae [8] = assay: Antibacterial activity against erythromycin-susceptible Streptococcus pneumoniae ATCC49619 assessed as reduction in microbial growth by CLSI based two-fold broth dilution method
Staphylococcus aureus [9] = assay: Antibacterial activity against MLS-resistant Staphylococcus aureus PU 20 expressing constitutive ermC gene assessed as reduction in microbial growth by CLSI based two-fold broth dilution method
Streptococcus pneumoniae [10] = assay: Selectivity ratio of MBC to MIC for penicillin-susceptible Streptococcus pneumoniae PU 09 expressing mef gene; method in brief: as §2
Streptococcus pyogenes [11] = assay: Antibacterial activity against MLS-resistant Streptococcus pyogenes 01-968 expressing inducible ermB gene assessed as reduction in microbial growth by CLSI based two-fold broth dilution method
Haemophilus influenzae [12] = assay: Antibacterial activity against azithromycin-susceptible Haemophilus influenzae ATCC 49247 assessed as reduction in microbial growth by CLSI based two-fold broth dilution method
Streptococcus pyogenes [13] = assay: Selectivity ratio of MBC to MIC for MLS-resistant Streptococcus pyogenes 01-968 expressing inducible ermB gene; method in brief: as §3
Streptococcus pyogenes [14] = assay: Bactericidal activity against MLS-resistant Streptococcus pyogenes 01-968 expressing inducible ermB gene pretreated followed by subculture in absence of compound measured after 24 hrs; method in brief: as §1
Staphylococcus aureus [15] = assay: Antibacterial activity against MLS-resistant Staphylococcus aureus PU 32 expressing inducible ermA gene assessed as reduction in microbial growth by CLSI based two-fold broth dilution method
Streptococcus pneumoniae [16] = assay: Antibacterial activity against Streptococcus pneumoniae 07P390 expressing constitutive ermB gene assessed as reduction in microbial growth by CLSI based two-fold broth dilution method
Haemophilus influenzae [17] = assay: Selectivity ratio of MBC to MIC for azithromycin-susceptible Haemophilus influenzae ATCC 49247; method in brief: as §2
Streptococcus pneumoniae [18] = assay: Selectivity ratio of MBC to MIC for erythromycin-susceptible Streptococcus pneumoniae ATCC49619; method in brief: as §2
Streptococcus pneumoniae [19] = assay: Bactericidal activity against Streptococcus pneumoniae 07P390 expressing constitutive ermB gene pretreated followed by subculture in absence of compound measured after 24 hrs; method in brief: as §2

Compound	MBC (Staphylococcus aureus [1]) [µg/mL]	MIC (Streptococcus pneumoniae [2]) [µg/mL]	MBC (Haemophilus influenzae [3]) [µg/mL]	MBC (Staphylococcus aureus [4]) [µg/mL]	Selectivity ratio (Staphylococcus aureus [5])	MBC (Streptococcus pneumoniae [6]) [µg/mL]	MBC (Streptococcus pneumoniae [7]) [µg/mL]	MIC (Streptococcus pneumoniae [8]) [µg/mL]	MIC (Staphylococcus aureus [9]) [µg/mL]	Selectivity ratio (Streptococcus pneumoniae [10])	MIC (Streptococcus pyogenes [11]) [µg/mL]	MIC (Haemophilus influenzae [12]) [µg/mL]	Selectivity ratio (Streptococcus pyogenes [13])	MBC (Streptococcus pyogenes [14]) [µg/mL]	MIC (Staphylococcus aureus [15]) [µg/mL]	MIC (Streptococcus pneumoniae [16]) [µg/mL]	Selectivity ratio (Haemophilus influenzae [17])	Selectivity ratio (Streptococcus pneumoniae [18])	MBC (Streptococcus pneumoniae [19]) [µg/mL]
CC[C@H]1OC(=O)[C@@](C)(F)C(=O)[C@H](C)[C@@H](O[C@@H]2O[C@H](C)C[C@H](N(C)C)[C@H]2O)[C@](C)(OC)C[C@@H](C)/C(=N\OCC#Cc2cncc(C#N)c2)[C@H](C)[C@H]2OC(=O)O[C@@]21C	> 4	1	16 (≈ 20.3 µM)	> 256	>8	2 (≈ 2.54 µM)	0.125 (≈ 0.159 µM)	0.125	128	2	0.25	8	>8	> 2	0.5	> 32	2	1	–
CC[C@H]1OC(=O)[C@@](C)(F)C(=O)[C@H](C)[C@@H](O[C@@H]2O[C@H](C)C[C@H](N(C)C)[C@H]2O)[C@](C)(OC)C[C@@H](C)/C(=N\OCC#Cc2cnc(N)c3ccccc23)[C@H](C)[C@H]2OC(=O)O[C@@]21C	32 (≈ 38.7 µM)	16	64 (≈ 77.4 µM)	> 128	4	16 (≈ 19.3 µM)	4 (≈ 4.84 µM)	2	128	1	1	64	8	8 (≈ 9.67 µM)	8	> 32	1	2	–
CC[C@H]1OC(=O)[C@H](C)[C@@H](O[C@H]2C[C@@](C)(OC)[C@@H](O)[C@H](C)O2)[C@H](C)[C@@H](O[C@@H]2O[C@H](C)C[C@H](N(C)C)[C@H]2O)[C@](C)(OC)C[C@@H](C)C(=O)[C@H](C)[C@@H](O)[C@]1(C)O [CLARITHROMYCIN]	> 256	4	8 (≈ 10.7 µM)	–	>8	32 (≈ 42.8 µM)	0.25 (≈ 0.334 µM)	0.062	> 256	8	8	4	>8	> 64	32	> 32	2	4	–
CC[C@H]1OC(=O)[C@@](C)(F)C(=O)[C@H](C)[C@@H](O[C@@H]2O[C@H](C)C[C@H](N(C)C)[C@H]2O)[C@](C)(OC)C[C@@H](C)/C(=N\OC/C=C/c2ccc3ncc(C(=O)O)cc3c2)[C@H](C)[C@H]2OC(=O)O[C@@]21C	> 32	16	64 (≈ 74.6 µM)	–	>8	32 (≈ 37.3 µM)	2 (≈ 2.33 µM)	1	> 256	2	0.062	32	>8	> 0.5	4	32	2	2	> 32
CC[C@H]1OC(=O)[C@@](C)(F)C(=O)[C@H](C)[C@@H](O[C@@H]2O[C@H](C)C[C@H](N(C)C)[C@H]2O)[C@](C)(OC)C[C@@H](C)/C(=N\OCC#Cc2ccc(N)nc2)[C@H](C)[C@H]2OC(=O)O[C@@]21C	> 8	2	32 (≈ 41.2 µM)	> 256	>8	2 (≈ 2.57 µM)	0.5 (≈ 0.644 µM)	0.25	256	1	0.125	16	>8	> 1	1	> 32	2	2	–
CC[C@H]1OC(=O)[C@@](C)(F)C(=O)[C@H](C)[C@@H](O[C@@H]2O[C@H](C)C[C@H](N(C)C)[C@H]2O)[C@](C)(OC)C[C@@H](C)/C(=N\OCC#Cc2cncc(C(N)=O)c2)[C@H](C)[C@H]2OC(=O)O[C@@]21C	> 8	2	32 (≈ 39.8 µM)	–	>8	2 (≈ 2.48 µM)	1 (≈ 1.24 µM)	0.25	> 256	1	0.125	16	>8	> 1	1	> 32	2	4	–
CC[C@H]1OC(=O)[C@@](C)(F)C(=O)[C@H](C)[C@@H](O[C@@H]2O[C@H](C)C[C@H](N(C)C)[C@H]2O)[C@](C)(OC)C[C@@H](C)/C(=N\OC/C=C/c2cncc(N)c2)[C@H](C)[C@H]2OC(=O)O[C@@]21C	> 4	1	16 (≈ 20.5 µM)	> 256	>8	1 (≈ 1.28 µM)	0.125 (≈ 0.16 µM)	0.125	256	1	0.031	8	>8	> 0.25	0.5	> 32	2	1	–
CC[C@H]1OC(=O)[C@@](C)(F)C(=O)[C@H](C)[C@@H](O[C@@H]2O[C@H](C)C[C@H](N(C)C)[C@H]2O)[C@](C)(OC)C[C@@H](C)/C(=N\OC/C=C/c2cncc(C(=O)O)c2)[C@H](C)[C@H]2OC(=O)O[C@@]21C	> 64	8	32 (≈ 39.6 µM)	–	>8	16 (≈ 19.8 µM)	0.5 (≈ 0.619 µM)	0.25	> 256	2	0.5	32	>8	> 4	8	> 32	1	2	–
CC[C@H]1OC(=O)[C@@](C)(F)C(=O)[C@H](C)[C@@H](O[C@@H]2O[C@H](C)C[C@H](N(C)C)[C@H]2O)[C@](C)(OC)C[C@@H](C)/C(=N\OCC#Cc2cncc(N)c2)[C@H](C)[C@H]2OC(=O)O[C@@]21C	> 4	4	32 (≈ 41.2 µM)	–	>8	4 (≈ 5.15 µM)	0.5 (≈ 0.644 µM)	0.25	> 256	1	0.062	16	>8	> 0.5	0.5	> 32	2	2	–
CC[C@H]1OC(=O)[C@@](C)(F)C(=O)[C@H](C)[C@@H](O[C@@H]2O[C@H](C)C[C@H](N(C)C)[C@H]2O)[C@](C)(OC)C[C@@H](C)/C(=N\OCC#Cc2cncc(NC(C)=O)c2)[C@H](C)[C@H]2OC(=O)O[C@@]21C	> 8	4	16 (≈ 19.5 µM)	–	>8	4 (≈ 4.88 µM)	0.25 (≈ 0.305 µM)	0.062	> 256	1	0.125	8	>8	> 1	1	> 32	2	4	–
CC[C@H]1OC(=O)[C@@](C)(F)C(=O)[C@H](C)[C@@H](O[C@@H]2O[C@H](C)C[C@H](N(C)C)[C@H]2O)[C@](C)(OC)C[C@@H](C)/C(=N\OCC#Cc2ccc([N+](=O)[O-])nc2)[C@H](C)[C@H]2OC(=O)O[C@@]21C	2 (≈ 2.48 µM)	1	32 (≈ 39.7 µM)	> 256	8	4 (≈ 4.96 µM)	0.125 (≈ 0.155 µM)	0.125	128	4	0.016	16	4	0.062 (≈ 0.0768 µM)	0.25	> 32	2	1	–
